Laboratory results reported in PubChem BioAssay.
The source made the active and inactive calls.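 The calls were made as follows, unless noted: active = viability at or under a set limit in both replicates, limit being median viability minus 3 SD (cut at about 48% in these data, passing the limit was not always enough); inconclusive = at or under the limit in just one replicate; inactive = at or above the limit in both replicates.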

Experiments:
[1] = reducers of endogenous Her2 protein level, primary screen, SKBR3 breast tumor cells, AlphaScreen, ATP viability (AID 461;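 active = Her2 level under about 52% in both replicate screens, with viability over 70% of control, limit read from the data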;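 as to Her2 level: lower value means less Her2 protein in the cells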;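 as to viability: percent of carrier control wells set as 100% viability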); settings: 18-24 h, measured here: SKBR3 viability, ATP luminescence, at 10 µM
[2] = molecular target: Receptor tyrosine-protein kinase erbB-2 (Homo sapiens) (UniProt P04626); test: as above; settings: 18-24 h, at 10 µM, stronger effect = lower value
[3] = SK-BR-3 cell growth inhibitors, pilot screen, 24 h, human (AID 572;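 active = viability at or below 10% of carrier control in both of two separate runs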;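 also: compound exposure lasted between 18 and 24 h rather than exactly 24 h; 100% = carrier-treated control wells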); settings: SK-BR-3 viability, CellTiter-Glo luminescence, at 10 µM, stronger effect = lower value
[4] = HUVEC growth inhibition – cell-based, human, primary screen (AID 575;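 active = viability at or below 30% in both replicate assays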;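 also: 100% = median of untreated cell wells with 0.1% DMSO on each plate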); settings: HUVEC proliferation, CellTiter-Glo luminescence, 72 h; at 10 µM; stronger effect = lower value
Outline: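 System: primary human umbilical vein endothelial cells; Quantity: 1250 endothelial cells in each well; Buffer or medium: supplemented EBM, 2% fetal bovine serum; Doses: one dose, 10 µM final, 0.1% DMSO; Incubation: 72 h compound incubation; Technique: ATP-based CellTiter-Glo luminescent read; Evaluation: percent of median DMSO-control luminescence; Controls: vehicle and MePR control wells.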

[5] = growth inhibitors of H69AR lung tumor, primary screen, human, duplicate replicates (AID 580); settings: H69AR lung tumor cells viability, ATP luminescence, 72 h; at 10 µM; stronger effect = lower value;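 also: 100% = mean luminescence of untreated wells and 0% = no signal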
[6] = reversal of MRP1-mediated doxorubicin resistance, pilot screen, H69AR cells, doxorubicin co-treatment (AID 601;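 active = viability loss from added drug above about 55%, and viability with drug at most 40%, in both replicates, limit read from the data, passing the limit was not always enough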); settings: CellTiter-Glo, 72 h, at 10 µM; for differential viability (reversal): stronger effect = higher value
[7] = 384-well plate pilot, post-Golgi transport modulator project, inhibition of yeast transport mutant growth (AID 636; in the data active = inhibition above about 31%); settings: absorbance 615 nm, about 18 h, stronger effect = higher value
[8] = growth suppression of yeast trafficking mutant, preliminary HTS, modulators of trafficking downstream of Golgi apparatus project, 1536-format plate, OD 615 nm (AID 637; in the data active = inhibition above about 30%); settings: yeast transport mutant growth, absorbance 615 nm, 18 h; stronger effect = higher value
[9] = H69AR cells + 2 uM doxorubicin, measured here: viability with 2 uM doxorubicin, stronger effect = lower value
[10] = H69AR cells, compound alone cytotoxicity

Receptor tyrosine-protein kinase erbB-2 (Homo sapiens), sequence (P04626 whole entry, looked up): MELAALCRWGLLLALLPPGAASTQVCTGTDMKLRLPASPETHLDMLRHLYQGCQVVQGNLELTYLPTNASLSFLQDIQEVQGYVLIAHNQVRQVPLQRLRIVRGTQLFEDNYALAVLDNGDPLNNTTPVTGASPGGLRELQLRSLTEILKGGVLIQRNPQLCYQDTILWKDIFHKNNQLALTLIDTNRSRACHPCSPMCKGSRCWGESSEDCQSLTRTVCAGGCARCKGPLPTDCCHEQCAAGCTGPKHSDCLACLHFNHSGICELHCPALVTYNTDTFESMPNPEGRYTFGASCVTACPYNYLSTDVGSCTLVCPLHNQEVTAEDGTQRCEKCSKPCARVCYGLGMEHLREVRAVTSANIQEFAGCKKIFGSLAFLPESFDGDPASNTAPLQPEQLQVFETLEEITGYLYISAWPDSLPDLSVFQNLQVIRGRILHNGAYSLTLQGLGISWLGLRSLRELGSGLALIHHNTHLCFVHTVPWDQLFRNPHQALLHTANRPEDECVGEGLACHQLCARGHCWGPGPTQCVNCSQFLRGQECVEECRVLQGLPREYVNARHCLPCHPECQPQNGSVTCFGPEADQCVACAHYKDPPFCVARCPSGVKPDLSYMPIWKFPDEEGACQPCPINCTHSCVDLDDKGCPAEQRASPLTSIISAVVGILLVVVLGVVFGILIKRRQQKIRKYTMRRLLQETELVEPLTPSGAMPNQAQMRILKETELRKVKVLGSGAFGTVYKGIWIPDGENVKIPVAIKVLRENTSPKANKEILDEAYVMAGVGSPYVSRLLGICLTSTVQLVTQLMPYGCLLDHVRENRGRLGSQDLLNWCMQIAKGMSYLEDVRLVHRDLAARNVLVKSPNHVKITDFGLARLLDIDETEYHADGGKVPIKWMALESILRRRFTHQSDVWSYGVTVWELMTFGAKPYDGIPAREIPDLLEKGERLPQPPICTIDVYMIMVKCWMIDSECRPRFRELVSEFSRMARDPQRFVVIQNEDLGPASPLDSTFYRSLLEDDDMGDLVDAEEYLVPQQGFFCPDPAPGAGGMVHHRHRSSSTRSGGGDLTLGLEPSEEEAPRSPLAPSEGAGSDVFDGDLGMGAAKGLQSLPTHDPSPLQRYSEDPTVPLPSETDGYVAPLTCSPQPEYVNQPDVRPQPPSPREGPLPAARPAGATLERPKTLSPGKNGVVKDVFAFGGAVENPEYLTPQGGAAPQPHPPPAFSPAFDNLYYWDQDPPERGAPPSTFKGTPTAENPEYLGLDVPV

Row | SMILES | viability [1] [%] | Her2 level [2] | viability [3] | viability [4] | viability [5] | differential viability (reversal) ([6]; H69AR cells + 2 uM doxorubicin) | viability [6, 9] [%] | viability [6, 10] [%] | inhibition [7] | inhibition [8]
1 | COc1cccc(C(=O)NCc2nnc(SCC(=O)Nc3nccs3)n2-c2ccccc2)c1 | 101 | 108% (inactive) | 101% (inactive) | 92.9% (inactive) | 97.9% (inactive) | -3.27% (inactive) | 101 | 97.9 | -2.18% (inactive) | 1.17% (inactive)
2 | CC(=O)N1CCN=C1SCc1c(F)cccc1Cl | 102 | 105% (inactive) | 102% (inactive) | 73.1% (inactive) | 78.8% (inactive) | -5.06% (inactive) | 83.8 | 78.8 | 3.85% (inactive) | -1% (inactive)
3 | O=C(CSc1nc(-c2ccccc2)cs1)NC(=O)NCc1ccco1 | 86.5 | 77.5% (inactive) | 86.5% (inactive) | 58.4% (inactive) | 76.7% (inactive) | -0.93% (inactive) | 77.6 | 76.7 | -5.6% (inactive) | 2.06% (inactive)
4 | N#CC1=C(N)S[C@H](C(=O)C23CC4CC(CC(C4)C2)C3)[C@H]1c1ccncc1 | 81 | 79% (inactive) | 81% (inactive) | 41% (inactive) | 93.7% (inactive) | 47.6% (inactive) | 46.1 | 93.7 | -2.8% (inactive) | 4.84% (inactive)
5 | CN(C)S(=O)(=O)c1ccc(S(=O)(=O)Nc2ccc3c(c2)oc2ccccc23)cc1 | 79.5 | 97% (inactive) | 79.5% (inactive) | 59.2% (inactive) | 73.2% (inactive) | -2.9% (inactive) | 76.1 | 73.2 | 2.11% (inactive) | -3.64% (inactive)
6 | N#Cc1cc2sc3nnc(-c4ccncc4)n3c2cc1C#N | 112 | 35.5% (active) | 112% (inactive) | 37.8% (inactive) | 32.3% (active) | -18.2% (inactive) | 50.5 | 32.3 | -1.71% (inactive) | 7.94% (inactive)
7 | CN=Cc1cc(-c2ccccc2)sc1O | 82 | 102% (inactive) | 82% (inactive) | 102% (inactive) | 90% (inactive) | 13% (inactive) | 77 | 90 | 0.41% (inactive) | 32.7% (active)
8 | Cc1nc(NC(=O)C2CC3CCCC(C2)C3=O)sc1C (stereo not given) | 99.5 | 99.5% (inactive) | 99.5% (inactive) | 95% (inactive) | 82.8% (inactive) | -2.88% (inactive) | 85.7 | 82.8 | 0.39% (inactive) | -6.39% (inactive)
9 | O=C(CCn1c(=O)sc2ccccc21)NC1=NCCS1 | 84 | 96% (inactive) | 84% (inactive) | 94.6% (inactive) | 91.6% (inactive) | 4.68% (inactive) | 86.9 | 91.6 | -1.87% (inactive) | -6.72% (inactive)
10 | ON1C2CCCCC2N(O)C1c1c(F)c(F)c(F)c(F)c1F (stereo not given) | 89.5 | 79% (inactive) | 89.5% (inactive) | 85.9% (inactive) | 92.8% (inactive) | 10.3% (inactive) | 82.5 | 92.8 | -5.2% (inactive) | -0.97% (inactive)
11 | O=C1CCCC2=C1C(c1ccsc1)CC(=O)N2c1ccccc1 (stereo not given) | 90.5 | 96% (inactive) | 90.5% (inactive) | 113% (inactive) | 92.4% (inactive) | -3.37% (inactive) | 95.7 | 92.4 | -3.29% (inactive) | -3.82% (inactive)
12 | CCOC(=O)Nc1ccc2c(c1)N(C(=O)CN(CC)CC)c1ccccc1C=C2 | 87.5 | 93% (inactive) | 87.5% (inactive) | 97.3% (inactive) | 91.4% (inactive) | 8.63% (inactive) | 82.8 | 91.4 | -4.61% (inactive) | 5.9% (inactive)
13 | Cc1cc(NC(=O)CSc2nc3ccccc3n2CC(=O)N2CCCCC2)no1 | 78 | 70% (inactive) | 78% (inactive) | 103% (inactive) | 86.2% (inactive) | 8.37% (inactive) | 77.8 | 86.2 | -5.54% (inactive) | 3.61% (inactive)
14 | CCCN(CCC)C(=O)CSc1nc2ccccc2c(=O)n1C1CCCC1 | 136 | 60.5% (inactive) | 136% (inactive) | 87.2% (inactive) | 66.7% (inactive) | 10.4% (inactive) | 56.3 | 66.7 | -3.68% (inactive) | -2.54% (inactive)
15 | COc1ccc(OC)c(CNC(=O)COc2cc(=O)n(C)c3ccccc23)c1 | 82 | 86.5% (inactive) | 82% (inactive) | 105% (inactive) | 88% (inactive) | 2.97% (inactive) | 85 | 88 | 2.31% (inactive) | -4.67% (inactive)
16 | COc1ccc(/C(O)=C2/C(=O)C(=O)N(CCCN(C)C)C2c2ccco2)cc1Cl (stereo not given) | 104 | 98.5% (inactive) | 104% (inactive) | 120% (inactive) | 95.8% (inactive) | 7.21% (inactive) | 88.6 | 95.8 | -6.62% (inactive) | -10.7% (inactive)
17 | Oc1cnc2ccccc2c1CN1CCOCC1 | 98.5 | 92% (inactive) | 98.5% (inactive) | 113% (inactive) | 101% (inactive) | -2.39% (inactive) | 104 | 101 | -3.16% (inactive) | -0.16% (inactive)
18 | O=C(NCc1ccccc1)N1CCn2c(nc3ccccc32)C1 | 93.5 | 91.5% (inactive) | 93.5% (inactive) | 90.2% (inactive) | 92.9% (inactive) | 14.2% (inactive) | 78.7 | 92.9 | -3.73% (inactive) | 1.15% (inactive)
19 | COc1ccccc1NC(=O)N1CCCC1C(=O)NC1CCCCC1 (stereo not given) | 104 | 91.5% (inactive) | 104% (inactive) | 101% (inactive) | 80.1% (inactive) | -4.57% (inactive) | 84.7 | 80.1 | -9.32% (inactive) | -2.5% (inactive)
20 | CC(C)[C@H](NC(=O)NC1CCCC1)C(=O)O | 103 | 97.5% (inactive) | 103% (inactive) | 87.9% (inactive) | 104% (inactive) | 15.2% (inactive) | 89 | 104 | -0.52% (inactive) | -9.34% (inactive)
21 | CCn1c(C)nc2cc(C(=O)OCCC(F)(F)F)ccc21 | 100 | 112% (inactive) | 100% (inactive) | 108% (inactive) | 89.8% (inactive) | -3.94% (inactive) | 93.7 | 89.8 | -2.44% (inactive) | 7.67% (inactive)
22 | Cc1cc2nc(C3CCN(CC4COc5ccccc5O4)CC3)[nH]c2cc1C (stereo not given) | 98.5 | 87.5% (inactive) | 98.5% (inactive) | 3.41% (active) | 77.8% (inactive) | 22.7% (inactive) | 55.2 | 77.8 | -3.03% (inactive) | 2.83% (inactive)
23 | COC(=O)C1=C(C)C(c2cccs2)NC(=O)N1C (stereo not given) | 92.5 | 86.5% (inactive) | 92.5% (inactive) | 102% (inactive) | 95.3% (inactive) | 10.1% (inactive) | 85.2 | 95.3 | -6.13% (inactive) | 1.48% (inactive)
24 | COc1cc(C2C(C#N)=C(N)Oc3cc(N)ccc32)cc(OC)c1OC (stereo not given) | 91.5 | 75% (inactive) | 91.5% (inactive) | 42.1% (inactive) | 32.3% (active) | -28.8% (inactive) | 61.1 | 32.3 | -4% (inactive) | 8.03% (inactive)
25 | COc1ccc(NC2c3ncccc3C(=O)N2Cc2ccccc2)c(OC)c1 (stereo not given) | 101 | 85.5% (inactive) | 101% (inactive) | 93.8% (inactive) | 95.8% (inactive) | 4.3% (inactive) | 91.5 | 95.8 | -1.56% (inactive) | 1.75% (inactive)
26 | CCOc1ccc(C2CC(=O)NC3=C2C(=O)CCC3)cc1Cl (stereo not given) | 108 | 97.5% (inactive) | 108% (inactive) | 88.4% (inactive) | 99.4% (inactive) | 14.2% (inactive) | 85.2 | 99.4 | -4.21% (inactive) | 0% (inactive)
27 | O=C(c1ccccc1)c1ccc(N2CCOCC2)c(NC(=O)c2ccco2)c1 | 82.5 | 78.5% (inactive) | 82.5% (inactive) | 81.1% (inactive) | 87.3% (inactive) | 15.7% (inactive) | 71.6 | 87.3 | -3.16% (inactive) | 2.86% (inactive)
28 | O=C(c1ccco1)N1CCN(S(=O)(=O)c2ccc(Oc3ccccc3)cc2)CC1 | 82 | 102% (inactive) | 82% (inactive) | 78.6% (inactive) | 90.6% (inactive) | -6.27% (inactive) | 96.8 | 90.6 | -1.35% (inactive) | 5.74% (inactive)
29 | Cc1ccc(S(=O)(=O)N2C(=O)CCC2C(=O)Nc2ccc3c(c2)OCCO3)cc1 (stereo not given) | 109 | 96.5% (inactive) | 109% (inactive) | 93.6% (inactive) | 89.7% (inactive) | -4.12% (inactive) | 93.8 | 89.7 | -1.69% (inactive) | -1.67% (inactive)
